The text below walks through data of ChEMBL document CHEMBL1137015, “Improved, selective, human intestinal carboxylesterase inhibitors designed to modulate 7-ethyl-10-[4-(1-piperidino)-1-piperidino]carbonyloxycamptothecin (Irinotecan; CPT-11) toxicity” (J Med Chem, 2009).

Each structure is given as a SMILES string. Calls of active or inactive are those of the source. Where only a bound is given, the exact number is not on record here.

Assay [1] has as its target Acetylcholinesterase (Homo sapiens) (UniProt P22303). Put plainly: Inhibition of human AchE using acetylthiocholine as substrate by spectrophotometric multiwell plate assay.
Assay [2] in a line: Inhibition of human intestinal CE-mediated irinotecan hydrolysis. Summed up:
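Human intestinal CE (25 U per reaction; 1 U converts 1 nmole o-nitrophenyl acetate/min) with 20µM CPT-11 in 50mM Hepes pH7.4, inhibitor 1nM to 100µM. Incubated 37°C for 5 min, stopped with cold acidified methanol, centrifuged. SN-38 measured by reverse phase HPLC. Fractional inhibition fitted to partial inhibition equation, model chosen by Akaike's criteria, Ki from best fit.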

Assay [3] can be described thus: Inhibition of human intestinal CE-mediated O-nitrophenyl acetate hydrolysis by spectrophotometry. An outline of the steps: (§1)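 Enzyme activity read spectrophotometrically as release of o-nitrophenol from o-nitrophenyl acetate across increasing inhibitor concentrations. Inhibitors were freshly dissolved in DMSO, typically as 10mM stocks. Fractional inhibition was plotted against inhibitor concentration and fitted to a partial-inhibition equation including Ks, α and β. Inhibition mode was chosen by Akaike's information criteria, and Ki was taken from the best-fit model.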

Assay [4] deals with Cholinesterase (Homo sapiens) (UniProt P06276). As to the kind of experiment: Inhibition of human BchE using butyrylthiocholine as substrate by spectrophotometric multiwell plate assay.
Chain of Cholinesterase (Homo sapiens) (P06276 whole entry): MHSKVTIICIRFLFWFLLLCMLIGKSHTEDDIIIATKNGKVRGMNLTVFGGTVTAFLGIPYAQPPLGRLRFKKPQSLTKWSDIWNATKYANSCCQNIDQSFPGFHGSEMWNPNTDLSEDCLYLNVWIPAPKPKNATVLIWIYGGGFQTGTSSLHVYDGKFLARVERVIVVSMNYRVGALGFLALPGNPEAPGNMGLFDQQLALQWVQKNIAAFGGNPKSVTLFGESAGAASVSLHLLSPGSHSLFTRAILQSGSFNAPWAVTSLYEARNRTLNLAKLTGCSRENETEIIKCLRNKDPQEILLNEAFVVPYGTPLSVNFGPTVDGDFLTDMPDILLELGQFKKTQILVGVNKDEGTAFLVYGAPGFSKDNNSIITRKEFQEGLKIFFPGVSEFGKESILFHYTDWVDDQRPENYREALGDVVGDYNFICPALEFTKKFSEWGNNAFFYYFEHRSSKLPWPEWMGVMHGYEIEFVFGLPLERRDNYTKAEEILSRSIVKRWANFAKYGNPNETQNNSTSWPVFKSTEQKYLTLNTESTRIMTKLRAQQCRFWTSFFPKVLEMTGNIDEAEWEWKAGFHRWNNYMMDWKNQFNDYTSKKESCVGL
For another assay, the target named is T1, Liver carboxylesterase 1 (Homo sapiens, UniProt P23141).
T1 sequence (P23141 whole entry): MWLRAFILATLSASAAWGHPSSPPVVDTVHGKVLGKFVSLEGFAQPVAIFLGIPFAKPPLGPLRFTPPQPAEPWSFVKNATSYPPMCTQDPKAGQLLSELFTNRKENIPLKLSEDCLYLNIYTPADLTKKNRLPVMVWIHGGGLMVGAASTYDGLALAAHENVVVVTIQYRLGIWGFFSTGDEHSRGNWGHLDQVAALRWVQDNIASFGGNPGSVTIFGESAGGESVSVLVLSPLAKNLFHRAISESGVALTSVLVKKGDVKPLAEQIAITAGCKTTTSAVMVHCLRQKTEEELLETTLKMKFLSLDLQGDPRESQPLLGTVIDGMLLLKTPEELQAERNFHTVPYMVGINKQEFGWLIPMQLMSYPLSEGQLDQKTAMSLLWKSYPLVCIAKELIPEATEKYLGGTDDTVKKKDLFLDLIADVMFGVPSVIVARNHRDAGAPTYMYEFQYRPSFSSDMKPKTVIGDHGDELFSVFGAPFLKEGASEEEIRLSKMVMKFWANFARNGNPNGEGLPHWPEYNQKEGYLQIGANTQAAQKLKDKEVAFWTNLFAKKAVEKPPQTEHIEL
As to the kind of experiment: Inhibition of human liver CE1-mediated O-nitrophenyl acetate hydrolysis by spectrophotometry. Summed up:
as §1

Chain of Acetylcholinesterase (Homo sapiens) (P22303 whole entry): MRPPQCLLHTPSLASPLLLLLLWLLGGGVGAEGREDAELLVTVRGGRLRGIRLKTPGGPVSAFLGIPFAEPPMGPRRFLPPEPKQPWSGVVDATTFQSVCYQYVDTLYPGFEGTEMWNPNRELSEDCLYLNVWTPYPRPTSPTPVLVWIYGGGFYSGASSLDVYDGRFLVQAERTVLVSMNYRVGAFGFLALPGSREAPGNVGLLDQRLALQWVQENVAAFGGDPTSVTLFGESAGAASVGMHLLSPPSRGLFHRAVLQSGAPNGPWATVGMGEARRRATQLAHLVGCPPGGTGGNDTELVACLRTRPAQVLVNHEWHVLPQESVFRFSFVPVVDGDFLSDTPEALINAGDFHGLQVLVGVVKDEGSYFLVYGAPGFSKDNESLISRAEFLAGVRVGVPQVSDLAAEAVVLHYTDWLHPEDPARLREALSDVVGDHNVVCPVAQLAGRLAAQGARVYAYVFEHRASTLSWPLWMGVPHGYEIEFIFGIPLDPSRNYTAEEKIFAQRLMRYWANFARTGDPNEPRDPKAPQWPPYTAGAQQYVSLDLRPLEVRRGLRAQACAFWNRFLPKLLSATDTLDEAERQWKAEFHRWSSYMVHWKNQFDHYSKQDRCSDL

One may read the Ki as a dissociation constant, usually derived from enzyme kinetics or from competition with a known ligand. A lower Ki goes with tighter binding. As for `O=S(=O)(Nc1ccc(NS(=O)(=O)c2ccc(F)cc2)cc1)c1ccc(F)cc1`, the result in assay [1] and in assay [4] was inactive. Besides, the Ki in assay [2] was 0.079 µM; in assay [3], 0.355 µM; at Liver carboxylesterase 1 it was > 100 µM.
In the case of `Cc1c(C)c(NS(=O)(=O)c2cc(Cl)cc(Cl)c2)c(C)c(C)c1NS(=O)(=O)c1cc(Cl)cc(Cl)c1`, the outcome in assay [1] and in assay [4] was inactive. Further, the results for the Ki (in assay [2]; in assay [3]; at Liver carboxylesterase 1) were > 100 µM, 2.6 µM and > 100 µM, respectively.
Consider `O=S(=O)(Nc1ccc2c(c1)Cc1cc(NS(=O)(=O)c3cccc(Cl)c3)ccc1-2)c1cccc(Cl)c1`, for which the outcome in assay [1] and in assay [4] was inactive. Further, the figures for the Ki (in assay [2]; in assay [3]; on Liver carboxylesterase 1) were 0.0528 µM, 0.0139 µM and > 100 µM, respectively.
`Cc1c(C)c(NS(=O)(=O)c2ccc(F)cc2)c(C)c(C)c1NS(=O)(=O)c1ccc(F)cc1`: the result in assay [1] and in assay [4] was inactive. The Ki (in assay [2]; in assay [3]; at Liver carboxylesterase 1) was > 100 µM throughout.
Turning to `O=S(=O)(Nc1ccc(NS(=O)(=O)c2cccc(F)c2)cc1)c1cccc(F)c1`, the outcome in assay [1] and in assay [4] was inactive. Further, the Ki is 0.152 µM in assay [2], 0.248 µM in assay [3] and > 100 µM at Liver carboxylesterase 1.
As for `O=S(=O)(Nc1c(F)c(F)c(NS(=O)(=O)c2ccc(Cl)cc2)c(F)c1F)c1ccc(Cl)cc1`, the outcome in assay [1] and in assay [4] was inactive. Besides, the Ki worked out at 0.11 µM in assay [2] and 0.0415 µM in assay [3].
Regarding `Cc1c(C)c(NS(=O)(=O)c2ccc(Br)cc2)c(C)c(C)c1NS(=O)(=O)c1ccc(Br)cc1`, the result in assay [1] and in assay [4] was inactive. For the same molecule, the values for the Ki (in assay [2]; in assay [3]; on Liver carboxylesterase 1) were > 100 µM, 3.24 µM and > 100 µM, respectively.
On to `O=S(=O)(Nc1c(F)c(F)c(NS(=O)(=O)c2ccc(Br)cc2)c(F)c1F)c1ccc(Br)cc1`, for which the result in assay [1] and in assay [4] was inactive. For the same molecule, the Ki in assay [2] was 0.028 µM; in assay [3], 0.0234 µM; on Liver carboxylesterase 1 it was > 100 µM.
With `O=S(=O)(Nc1ccc2c(c1)Cc1cc(NS(=O)(=O)c3ccc(Cl)cc3)ccc1-2)c1ccc(Cl)cc1`, the result in assay [1] and in assay [4] was inactive. For the same molecule, the results for the Ki (in assay [2]; in assay [3]; at Liver carboxylesterase 1) were 0.0377 µM, 0.0235 µM and > 100 µM, respectively.
Turning to `O=S(=O)(Nc1ccc(NS(=O)(=O)c2ccc(Cl)cc2)c2ccccc12)c1ccc(Cl)cc1`, the result in assay [1] and in assay [4] was inactive. Further, the figures for the Ki in assay [2] and in assay [3] were > 100 µM and 0.194 µM, respectively.
Take `O=S(=O)(Nc1ccc(NS(=O)(=O)c2cccc(Br)c2)cc1)c1cccc(Br)c1`: the result in assay [1] and in assay [4] was inactive. In addition, the Ki in assay [2] was 0.121 µM; in assay [3], 0.067 µM; on Liver carboxylesterase 1 it was > 100 µM.
`O=S(=O)(Nc1ccc(NS(=O)(=O)c2ccc(Br)cc2)cc1)c1ccc(Br)cc1`: the outcome in assay [1] and in assay [4] was inactive. Besides, the results for the inhibition constant (Ki) (in assay [2]; in assay [3]; at Liver carboxylesterase 1) were 0.044 µM, 0.0852 µM and > 100 µM, respectively.
In the case of `O=S(=O)(Nc1ccc2c(c1)Cc1cc(NS(=O)(=O)c3ccccc3)ccc1-2)c1ccccc1`, the result in assay [1] and in assay [4] was inactive. Besides, the Ki in assay [2] was 0.0847 µM; in assay [3], 0.0908 µM; on Liver carboxylesterase 1 it was > 100 µM.
On to `O=S(=O)(Nc1c(Cl)c(Cl)c(NS(=O)(=O)c2ccccc2)c(Cl)c1Cl)c1ccccc1`, for which the outcome in assay [1] and in assay [4] was inactive. The Ki in assay [2] was > 100 µM; in assay [3], 0.451 µM.
As for `O=S(=O)(Nc1ccc2c(c1)Cc1cc(NS(=O)(=O)c3cc(F)c(F)c(F)c3)ccc1-2)c1cc(F)c(F)c(F)c1`, the result in assay [1] and in assay [4] was inactive. Besides, the Ki in assay [2] was 0.0581 µM; in assay [3], 0.0186 µM; at Liver carboxylesterase 1, > 100 µM.
In the case of `O=S(=O)(Nc1ccc2c(c1)Cc1cc(NS(=O)(=O)c3cccc(Br)c3)ccc1-2)c1cccc(Br)c1`, the result in assay [1] and in assay [4] was inactive. Further, the results for the inhibition constant (Ki) (in assay [2]; in assay [3]; on Liver carboxylesterase 1) were 0.0397 µM, 0.0212 µM and > 100 µM, respectively.
As for `O=S(=O)(Nc1ccc(NS(=O)(=O)c2c(F)cccc2F)cc1)c1c(F)cccc1F`, the outcome in assay [1] and in assay [4] was inactive. The results for the Ki (in assay [2]; in assay [3]; on Liver carboxylesterase 1) were > 100 µM, 5.26 µM and > 100 µM, respectively.
In the case of `O=S(=O)(Nc1ccc(NS(=O)(=O)c2cccc(Cl)c2)cc1)c1cccc(Cl)c1`, the result in assay [1] and in assay [4] was inactive. Also, the results for the Ki (in assay [2]; in assay [3]; at Liver carboxylesterase 1) were 0.062 µM, 0.074 µM and > 100 µM, respectively.
`CS(=O)(=O)Nc1ccc(SSc2ccc(NS(C)(=O)=O)cc2)cc1`: the outcome in assay [1] and in assay [4] was inactive. In addition, the Ki in assay [2] was > 100 µM; in assay [3], 0.767 µM.
`O=S(=O)(Nc1ccc(NS(=O)(=O)c2cc(F)c(F)c(F)c2)cc1)c1cc(F)c(F)c(F)c1`: the result in assay [1] and in assay [4] was inactive. The Ki was 0.192 µM in assay [2], 0.21 µM in assay [3] and > 100 µM on Liver carboxylesterase 1.
